One assay has as its system Reovirus-1. The assay is classed as cell-based. Conditions: microscopy and MTS assay.
A further assay concerns Punta Toro virus. Type of assay: cell-based. Conditions: microscopy and MTS assay.
Assay [1] concerns herpes simplex virus type 2. Type of assay: cell-based. As to conditions: microscopy and MTS assay.
In the next assay the test system is sindbis virus. The assay is classed as cell-based. Conditions: microscopy and MTS assay.
The test system of another assay is parainfluenza-3 virus. Type of assay: cell-based. Conditions: microscopy and MTS assay.
The next assay has as its system influenza virus A/H1N1. The assay is classed as cell-based, influenza virus A/Puerto Rico/8/34 (H1N1). Conditions: influenza virus A/H1N1 (A/Puerto Rico/8/34); microscopy and MTS assay.
The test system of another assay is feline coronavirus. Type of assay: cell-based. Conditions: microscopy and MTS assay.
The test system of another assay is vaccinia virus. Type of assay: cell-based.
The subject of a further assay is NMDA receptors. Type of assay: cell-based. As to conditions: cerebellar granule neurons, glutamate or NMDA 100 μM + glycine 10 μM.
Assay [2] concerns herpes simplex virus type 1. Type of assay: cell-based. Conditions: microscopy and MTS assay.
In assay [3] the test system is respiratory syncytial virus. Type of assay: cell-based. As to conditions: microscopy and MTS assay.
A further assay relates to influenza virus A/H3N2. Type of assay: cell-based, influenza virus A/Hong Kong/7/87 (H3N2). Conditions: influenza virus A/H3N2 (A/Hong Kong/7/87); microscopy and MTS assay.
Assay [4] concerns bloodstream form T. brucei (strain 427). Put plainly: T. brucei culturing and drug test. Type of assay: cell-based, Trypanosoma brucei. Conditions: at concentrations up to 5 mg mL^−1. In a few lines:
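Parasites were kept at 37 °C in modified Iscove's medium (pH 7.4) and grown for 48 h with a range of test compound concentrations. Cell density at each concentration was counted by hemocytometer and expressed as percent of untreated control growth. Concentrations giving 50% and 90% growth inhibition (IC₅₀, IC₉₀) were determined. Run in triplicate.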

The subject of another assay is influenza virus B. The assay is classed as cell-based, influenza virus B/Hong Kong/5/72. Conditions: influenza virus B (B/Hong Kong/5/72); microscopy and MTS assay.
The subject of the next assay is Coxsackievirus B4. The assay is classed as cell-based. Conditions: microscopy and MTS assay.
In assay [5] the test system is vesicular stomatitis virus. Type of assay: cell-based.

The values below come from article PMC3217223 (Bioorganic & Medicinal Chemistry, 2009).

Each structure is given as a SMILES string. Structures can show the parent of a compound that is named as a salt.

Regarding `CNC12CC3CC(CC(C3)O1)C2` [Compound 4, N-Methyl(2-oxaadamant-1-yl)amine hydrochloride], the Antiviral activity result is listed as “None of the tested compounds displayed activity” with Reovirus-1; “None of the tested compounds displayed activity” in the assay with Punta Toro virus; “None of the tested compounds displayed activity” in assay [1]; “None of the tested compounds displayed activity” in the assay with sindbis virus; “None of the tested compounds displayed activity” in the assay with parainfluenza-3 virus; “none of the compounds was found to be active” with influenza virus A/H1N1. Besides, the Antiviral activity result in the assay on feline coronavirus is given as “None of the tested compounds displayed activity”; in the assay with vaccinia virus, “None of the tested compounds displayed activity”; in assay [2], “None of the tested compounds displayed activity”; in [3], “None of the tested compounds displayed activity”; with influenza virus A/H3N2, “none of the compounds was found to be active”; in the assay on influenza virus B, “none of the compounds was found to be active”. For the same compound, the Antiviral activity entry (in the assay on Coxsackievirus B4; in assay [5]) was “None of the tested compounds displayed activity” in each case. For the same compound, the “NMDA receptor antagonism (in words)” value with NMDA receptors is “inactive”. In assay [4], the “Trypanocidal activity (in words)” value is “no activity”.
In the case of `c1ccc(CNC23CC4CC(CC(C4)O2)C3)cc1` [Compound 2a, N-Benzyl(2-oxaadamant-1-yl)amine hydrochloride], the Antiviral activity entry with Reovirus-1 was “None of the tested compounds displayed activity”; with Punta Toro virus, “None of the tested compounds displayed activity”; in [1], “None of the tested compounds displayed activity”; with sindbis virus it was “None of the tested compounds displayed activity”; with parainfluenza-3 virus it was “None of the tested compounds displayed activity”; with influenza virus A/H1N1, “none of the compounds was found to be active”. Moreover, the Antiviral activity entry in the assay on feline coronavirus is listed as “None of the tested compounds displayed activity”; in the assay on vaccinia virus, “None of the tested compounds displayed activity”; in assay [2], “None of the tested compounds displayed activity”; in assay [3], “None of the tested compounds displayed activity”; in the assay with influenza virus A/H3N2, “none of the compounds was found to be active”; in the assay on influenza virus B, “none of the compounds was found to be active”. In addition, the Antiviral activity result (in the assay on Coxsackievirus B4; in assay [5]) was “None of the tested compounds displayed activity” throughout. In the assay on NMDA receptors, the “NMDA receptor antagonism (in words)” value is “inactive”. For the same compound, in assay [4], the “Trypanocidal activity (in words)” value is recorded as “no activity”.
